Assay results reported in ChEMBL document CHEMBL1125346, “Guanidinophenyl-substituted enol lactones as selective, mechanism-based inhibitors of trypsin-like serine proteases” (J Med Chem, 1992).

Tests used:
[1] = target: Plasminogen (Homo sapiens) (UniProt P00747); test: Substrate binding constant against plasmin
Outline: (§1)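 Competitive substrate assay: lactone (DMSO, final 10% v/v) and chromogenic substrate combined in buffer, enzyme added, absorbance followed to steady state. Turnover-corrected semilog plot gives kobs; I0 vs I0/kobs replot (eq 6) with separately determined Km yields Ki and ka. Where no burst was seen, Ki was estimated from Km(app) replots using 15-s initial velocities. Buffers and substrates as in incubation assay.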

[2] = Ratio of initial inhibitor concentration to initial t-PA concentration
Outline: (§2)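 Ratio I0/E0 of lactone to enzyme in the 2-h incubation assay; lactone added from DMSO stock to buffered enzyme (final 10% DMSO).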

[3] = target: T1, Serine protease 1 (Bos taurus) (UniProt P00760); test: Maximum percent inhibition by the compound was determined against trypsin (14.6 nM)
T1 sequence (whole entry): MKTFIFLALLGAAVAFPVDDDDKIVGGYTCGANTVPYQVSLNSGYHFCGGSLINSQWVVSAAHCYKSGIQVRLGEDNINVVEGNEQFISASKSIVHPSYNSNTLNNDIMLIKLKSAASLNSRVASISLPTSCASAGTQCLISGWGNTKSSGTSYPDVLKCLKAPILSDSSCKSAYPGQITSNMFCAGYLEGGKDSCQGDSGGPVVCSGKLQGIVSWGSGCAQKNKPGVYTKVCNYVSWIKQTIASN
Outline: (§3)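 Enzyme incubated with excess lactone added from DMSO stock (final 10% DMSO); aliquots over 2 h diluted into substrate: chymotrypsin Suc-AAPF-pNA 315 µM, pH 7.2, 410 nm; t-PA Spectrozyme t-PA 0.2 mM, Tris-imidazole pH 8.4, 405 nm; HNE MeO-Suc-AAPV-pNA 150 µM, pH 7.4, 410 nm; plasmin Ts-GPK-pNA 157.4 µM, pH 7.8, 404 nm; thrombin Ts-GPR-pNA 75 µM, pH 8.0, 408 nm; trypsin Z-VGR-pNA 155 µM, pH 7.2, 404 nm. Activity given relative to a no-lactone control. Some runs used a 10-min substrate-free delay after dilution. ∞ means no recovery over 2 h.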

[4] = Ratio of initial inhibitor concentration to initial trypsin concentration; outline: as §2
[5] = target: Plasminogen (Homo sapiens) (UniProt P00747); test: Maximum percent inhibition by the compound was determined against plasmin(625 nM); outline: as §3
[6] = Ratio of initial inhibitor concentration to initial thrombin concentration; outline: as §2
[7] = Ratio of initial inhibitor concentration to initial Chymotrypsinogen concentration; outline: as §2
[8] = target: Prothrombin (Homo sapiens) (UniProt P00734); test: Time to reach maximum percent inhibition by the compound was determined against thrombin (1.93 nM); format: functional
Outline: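 Thrombin was incubated with excess lactone (DMSO, 10% final). Aliquots over 2 h were diluted into Ts-Gly-Pro-Arg-pNA (75 μM) in 0.05 M phosphate, 0.01 M EDTA, 10 g/L PEG 8000, 10 mg/L aprotinin, pH 8.0, and read at 408 nm against a no-lactone control. Time to maximal inhibition was recorded.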

[9] = target: Plasminogen (Homo sapiens) (UniProt P00747); test: Time to reach maximum percent inhibition by the compound was determined against plasmin(625 nM); format: functional
Outline: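 Plasmin plus excess lactone (10% final DMSO) was sampled over 2 h into Ts-Gly-Pro-Lys-pNA (157.4 μM) in 0.05 M phosphate, pH 7.8. The slope at 404 nm, relative to an enzyme-only control, gave residual activity. Minutes needed to reach maximal inhibition were reported.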

[10] = target: Plasminogen (Homo sapiens) (UniProt P00747); test: Acylation rate constant against plasmin; outline: as §1
[11] = target: T2, Neutrophil elastase (Homo sapiens) (UniProt P08246); test: Time to reach maximum percent inhibition by the compound was determined against human neutrophil elastase HNE(66 nM); format: functional
T2 sequence (whole entry): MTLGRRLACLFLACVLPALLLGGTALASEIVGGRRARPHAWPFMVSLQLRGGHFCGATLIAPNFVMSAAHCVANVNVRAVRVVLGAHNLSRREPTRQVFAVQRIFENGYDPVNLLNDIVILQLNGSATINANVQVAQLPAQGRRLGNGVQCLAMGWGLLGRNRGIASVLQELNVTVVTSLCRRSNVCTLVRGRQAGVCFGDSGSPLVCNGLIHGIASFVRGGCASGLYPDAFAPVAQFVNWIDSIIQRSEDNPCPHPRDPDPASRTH
Outline: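 HNE was incubated with excess lactone in 10% final DMSO. Aliquots drawn during 2 h went into MeO-Suc-Ala-Ala-Pro-Val-pNA (150 μM) in 0.1 M phosphate, 0.5 M NaCl, pH 7.4, read at 410 nm. Activity was set relative to a lactone-free control, and the time (min) to peak inhibition was noted.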

[12] = target: Chymotrypsinogen A (Bos taurus) (UniProt P00766); test: Time for which maximum percent inhibition persists was determined against alpha-chymotrypsin (17 nM); format: functional; outline: as §3
[13] = Ratio of initial inhibitor concentration to initial HNE concentration; outline: as §2
Serine protease 1 = target: T3, Serine protease 1 (Bos taurus, UniProt P00760); test: Decylation rate constant against trypsin
T3 sequence (P00760 whole entry): T1 sequence (whole entry)
Outline: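 Trypsin incubated 30–45 min with excess lactone (same I0/E0 as incubation assay). Free inhibitor removed by two 1-h centrifugations at 0 °C. Activity recovery followed at room temperature against an inhibitor-free control carried through the same treatment; kd is the slope of ln remaining activity vs time. Substrate Z-Val-Gly-Arg-pNA 155 µM, 0.2 M phosphate pH 7.2, 404 nm.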

[14] = Ratio of initial inhibitor concentration to initial urokinase concentration; outline: as §2
[15] = target: Tissue-type plasminogen activator (Homo sapiens) (UniProt P00750); test: Maximum percent inhibition persists was determined against Tissue plasminogen activator (19.4 nM); outline: as §3
[16] = target: T1, Serine protease 1 (Bos taurus); test: Second order rate constant against trypsin; outline: as §1
[17] = target: T4, Urokinase-type plasminogen activator (Homo sapiens, UniProt P00749)
[18] = Ratio of initial inhibitor concentration to initial Plasmin concentration; outline: as §2
[19] = target: T4, Urokinase-type plasminogen activator; remark: listed apart in the source
[20] = target: Chymotrypsinogen A (Bos taurus) (UniProt P00766); test: Maximum percent inhibition by the compound was determined against Chymotrypsinogen (17 nM); outline: as §3
[21] = target: Chymotrypsinogen A (Bos taurus) (UniProt P00766); test: Time to reach maximum percent inhibition by the compound was determined against alpha-chymotrypsin (17 nM); format: functional
Outline: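 α-Chymotrypsin with excess lactone (DMSO, 10% final) was sampled over 2 h into Suc-Ala-Ala-Pro-Phe-pNA (315 μM) in 0.2 M phosphate, pH 7.2. Absorbance at 410 nm gave the remaining activity versus a control without lactone. Minutes to maximal inhibition were taken.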

[22] = target: T1, Serine protease 1 (Bos taurus); test: Acylation rate constant against trypsin; outline: as §1
[23] = target: Tissue-type plasminogen activator (Homo sapiens) (UniProt P00750); test: Time to reach maximum percent inhibition by the compound was determined against Tissue plasminogen activator (19.4 nM); format: functional
Outline: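 Tissue plasminogen activator was exposed to excess lactone (10% final DMSO). Over 2 h, aliquots were diluted into Spectrozyme t-PA (0.2 mM) in Tris-imidazole, I 0.3, pH 8.4. Hydrolysis at 405 nm gave residual activity relative to an enzyme-only control. The time (min) to reach maximal percent inhibition was recorded.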

[24] = target: Prothrombin (Homo sapiens) (UniProt P00734); test: Time for which maximum percent inhibition persists was determined against thrombin (1.93 nM); format: functional; outline: as §3
[25] = target: Prothrombin (Homo sapiens) (UniProt P00734); test: Maximum percent inhibition by the compound was determined against thrombin (1.93 nM); outline: as §3
[26] = target: T4, Urokinase-type plasminogen activator; remark: listed apart in the source
[27] = target: T2, Neutrophil elastase (Homo sapiens); test: Maximum percent inhibition by the compound was determined against human neutrophil elastase HNE(66 nM); outline: as §3
[28] = target: T4, Urokinase-type plasminogen activator; test: Substrate binding constant against Urokinase
[29] = target: T2, Neutrophil elastase (Homo sapiens); test: Time for which maximum percent inhibition persists was determined against human neutrophil elastase HNE(66 nM); format: functional; outline: as §3
[30] = target: Tissue-type plasminogen activator (Homo sapiens) (UniProt P00750); test: Time for which maximum percent inhibition persists was determined against Tissue plasminogen activator (19.4 nM); format: functional; outline: as §3
[31] = target: Plasminogen (Homo sapiens) (UniProt P00747); test: Time for which maximum percent inhibition persists was determined against plasmin(625 nM); * =no enzyme activity was recovered over 2 h; format: functional; outline: as §3
[32] = target: Plasminogen (Homo sapiens) (UniProt P00747); test: Second order rate constant against plasmin; outline: as §1

Tissue-type plasminogen activator (Homo sapiens), sequence (P00750 36-562 limits assumed): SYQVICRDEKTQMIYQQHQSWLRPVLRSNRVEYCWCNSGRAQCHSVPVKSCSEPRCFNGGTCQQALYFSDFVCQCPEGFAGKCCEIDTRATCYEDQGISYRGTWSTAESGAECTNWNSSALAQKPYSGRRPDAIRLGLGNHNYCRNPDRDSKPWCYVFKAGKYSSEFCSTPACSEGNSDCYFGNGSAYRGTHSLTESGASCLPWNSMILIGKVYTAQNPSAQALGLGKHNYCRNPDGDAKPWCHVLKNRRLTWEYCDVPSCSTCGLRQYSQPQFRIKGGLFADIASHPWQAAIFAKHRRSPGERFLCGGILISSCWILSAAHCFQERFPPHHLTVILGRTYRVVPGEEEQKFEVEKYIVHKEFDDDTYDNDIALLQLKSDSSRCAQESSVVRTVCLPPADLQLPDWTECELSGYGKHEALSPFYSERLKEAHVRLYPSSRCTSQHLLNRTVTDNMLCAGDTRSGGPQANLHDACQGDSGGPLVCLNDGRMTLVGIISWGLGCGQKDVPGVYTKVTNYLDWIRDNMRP
Plasminogen (Homo sapiens), sequence (P00747 97-580 limits assumed): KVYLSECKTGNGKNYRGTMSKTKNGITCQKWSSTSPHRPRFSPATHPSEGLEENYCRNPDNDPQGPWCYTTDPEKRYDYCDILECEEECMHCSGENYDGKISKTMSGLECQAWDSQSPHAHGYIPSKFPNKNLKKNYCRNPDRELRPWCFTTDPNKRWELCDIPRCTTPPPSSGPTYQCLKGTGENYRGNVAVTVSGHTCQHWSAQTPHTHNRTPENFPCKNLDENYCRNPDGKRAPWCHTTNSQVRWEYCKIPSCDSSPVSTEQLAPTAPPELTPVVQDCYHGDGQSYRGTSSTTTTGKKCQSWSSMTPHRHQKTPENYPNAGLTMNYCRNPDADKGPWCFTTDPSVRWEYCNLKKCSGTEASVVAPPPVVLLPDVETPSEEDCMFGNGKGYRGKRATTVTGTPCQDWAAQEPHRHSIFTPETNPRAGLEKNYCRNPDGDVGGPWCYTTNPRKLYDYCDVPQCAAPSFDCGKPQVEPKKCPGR
Plasminogen (Homo sapiens), sequence (P00747 581-810 limits assumed): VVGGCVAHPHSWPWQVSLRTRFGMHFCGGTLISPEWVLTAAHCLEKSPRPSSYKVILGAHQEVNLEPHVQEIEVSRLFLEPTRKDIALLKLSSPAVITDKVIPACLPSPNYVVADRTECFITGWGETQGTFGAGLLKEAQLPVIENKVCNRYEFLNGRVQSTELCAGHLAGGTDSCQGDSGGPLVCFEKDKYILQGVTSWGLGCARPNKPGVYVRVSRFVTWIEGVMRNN

A Ks [1] of 11 µM, a Ratio [2] of 100 Io/Eo and an inhibition [3] of 99% were found for N=C(N)Nc1ccc(C2CC(=O)O/C(=C/I)C2)cc1 (stereo not drawn) in this work. It also gave a Ratio [4] of 86 Io/Eo, an inhibition [5] of 97% and a Ratio [6] of 518 Io/Eo. The Ratio [7] was 118 Io/Eo, the TIME [8] was 1.5 h and the TIME [9] was 1 h. It also gave a Ka [10] of 11 min⁻¹, a TIME [11] of 0.25 h and a TIME [12] of 0.25 h. For the same compound, the Ratio [13] was 36 Io/Eo, the Kd (Serine protease 1) was 0.00033 s⁻¹ and the Ratio [14] was 50 Io/Eo. The inhibition [15] was 22%, the Rate [16] was 0.13 ka/Ks and the Ka [17] was 2.61 min⁻¹. For the same compound, the Ratio [18] was 16 Io/Eo, the Ks [19] was 7.83 µM and the inhibition [20] was 47%. It also gave a TIME [21] of 0 h, a Ka [22] of 0.54 min⁻¹ and a TIME [23] of 0 h. The TIME [24] was 0 h, the inhibition [25] was 38% and the Rate [26] was 0.33 ka/Ks. For the same compound, the inhibition [27] was 67%, the Ks [28] was 7.83 µM and the TIME [29] was 0.25 h. For the same compound, the TIME [30] was 0.25 h, the TIME [31] was “No enzyme activity” and the Rate [32] was 0.9 ka/Ks.
